Experimental data: ChEMBL document CHEMBL4354866, “TREK Channel Family Activator with a Well-Defined Structure-Activation Relationship for Pain and Neurogenic Inflammation” (J Med Chem, 2020)
Residue numbers refer to the chain shown, from its start. Active and inactive are the calls of the source. No cut-off for these calls is given here.

Columns and labels:
Mus musculus [1] = assay: (§1) Analgesic activity in cerulein-induced mouse model of acute pancreatitis assessed as reduction in pancreatic edema at 10 mg/kg, ip administered at 2 hrs interval for 10 hrs starting from post-first cerulein challenge and measured 12 hrs post-first cerulein challenge by H and E staining based histopathological analysis; assay type: functional, organism-based
Method in brief: (§2)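 Cerulein pancreatitis: 7 hourly i.p. injections of 50 µg/kg; 10 mg/kg compound i.p. at 2, 4, 6, 8 and 10 h. Mice killed at 12 h and pancreas harvested for MPO activity and H&E histology. Ten random fields per slide scored blind by two observers for edema, inflammatory infiltration and acinar necrosis; n = 6.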

[2] = tested on: T1, Potassium channel subfamily K member 2 (Homo sapiens), O95069 [F160A]; assay: Activation of recombinant human TREK1 F160A mutant expressed in HEK293T cells assessed as increase in K+ current amplitude by whole cell voltage clamp electrophysiological analysis; assay type: cell-based
T1 sequence (whole entry): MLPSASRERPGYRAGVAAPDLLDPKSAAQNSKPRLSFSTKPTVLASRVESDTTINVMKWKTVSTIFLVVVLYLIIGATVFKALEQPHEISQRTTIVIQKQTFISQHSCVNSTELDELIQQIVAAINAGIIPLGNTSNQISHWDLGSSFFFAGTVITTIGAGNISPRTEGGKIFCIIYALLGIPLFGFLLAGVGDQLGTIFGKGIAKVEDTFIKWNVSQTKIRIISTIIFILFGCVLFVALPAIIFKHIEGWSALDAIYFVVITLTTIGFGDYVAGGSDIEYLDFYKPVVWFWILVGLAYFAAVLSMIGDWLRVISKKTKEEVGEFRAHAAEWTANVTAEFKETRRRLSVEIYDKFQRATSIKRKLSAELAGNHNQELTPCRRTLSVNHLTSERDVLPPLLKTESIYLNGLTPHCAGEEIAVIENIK
Method in brief: (§3)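 Transiently transfected HEK-293T cells, whole-cell voltage clamp. Held at -60 mV, 500-ms ramp -120 to +60 mV. Pipette (mM) 140 KCl, 5 EGTA, 10 HEPES, pH 7.4; external 145 NaCl, 4 KCl, pH 7.3. Compound diluted from 10 mM DMSO stock and applied extracellularly. Current increase over control fitted to concentration–response curves for EC50.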

[3] = target: T2, Potassium channel subfamily K member 2 (Homo sapiens) (UniProt O95069); assay: Activation of recombinant human TREK1 expressed in HEK293T cells assessed as change in probability of open channel by inside-out patch electrophysiological analysis; assay type: cell-based
T2 sequence (whole entry): T1 sequence (whole entry) with A160F
Method in brief: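 Inside-out patches from HEK-293T cells expressing human TREK-1 (pEGFP-N1), 10 μM compound. Conductance taken as first open-state amplitude over voltage at -60 or +60 mV.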

[4] = target: Potassium channel subfamily K member 9 (Homo sapiens) (UniProt Q9NPC2); assay: Activation of recombinant human TASK3 expressed in HEK293T cells assessed as increase in K+ current amplitude at 10 uM by whole cell voltage clamp electrophysiological analysis; assay type: cell-based
Method in brief: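 HEK-293T cells transiently transfected with the human K2P channel. Whole-cell clamp at -60 mV, 500-ms ramp -120 to +60 mV. Pipette 140 KCl (pH 7.4), external 145 NaCl/4 KCl (pH 7.3). Compound 10 μM, diluted from 10 mM DMSO stock into external solution.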

Mus musculus [5] = assay: as §1, with “inflammatory infiltration” for “edema”; assay type: functional, organism-based; method in brief: as §2
[6] = target: T3, Potassium channel subfamily K member 2 (Rattus norvegicus) (UniProt Q920B6); assay: Activation of TREK in depolarized Sprague-Dawley rat DRG neurons assessed as increase in K+ current amplitude at 10 uM by whole cell voltage clamp electrophysiological analysis relative to control
T3 sequence (whole entry): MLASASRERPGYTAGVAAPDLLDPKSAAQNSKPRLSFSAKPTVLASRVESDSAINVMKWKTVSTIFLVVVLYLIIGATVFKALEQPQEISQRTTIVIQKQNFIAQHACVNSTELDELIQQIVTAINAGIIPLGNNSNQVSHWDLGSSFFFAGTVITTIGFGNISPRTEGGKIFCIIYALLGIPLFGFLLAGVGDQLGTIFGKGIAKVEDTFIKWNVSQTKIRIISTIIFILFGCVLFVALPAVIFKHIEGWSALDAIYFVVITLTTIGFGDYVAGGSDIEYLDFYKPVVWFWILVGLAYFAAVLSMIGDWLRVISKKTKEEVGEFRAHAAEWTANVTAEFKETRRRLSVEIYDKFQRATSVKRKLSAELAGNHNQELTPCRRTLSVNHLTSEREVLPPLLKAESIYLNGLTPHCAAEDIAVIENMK

[7] = Drug uptake in BALB/c mouse plasma at 5 mg/kg, ip administered as single dose by LC-MS/MS analysis; assay type: ADME, organism-based; settings: in vivo
Method in brief: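 BALB/c mice (n = 6) given a single 5 mg/kg i.p. dose as a 0.5 mg/ml solution in 5% DMSO/5% Tween 80/90% saline. Plasma sampled at 0.083–8 h. Concentrations measured by LC-MS/MS against spiked standard curves; AUC, Tmax, Cmax and T1/2 calculated by non-compartmental analysis of mean concentrations.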

[8] = target: T2, Potassium channel subfamily K member 2 (Homo sapiens); assay: (§4) Activation of recombinant human TREK1 expressed in HEK293T cells assessed as increase in K+ current amplitude by whole cell voltage clamp electrophysiological analysis; assay type: cell-based; method in brief: as §3
[9] = target: T4, Potassium channel subfamily K member 2 (Homo sapiens, UniProt O95069); assay: as §4; assay type: cell-based; method in brief: as §3
T4 sequence (O95069 whole entry): T1 sequence (whole entry) with A160F

Sequence of Potassium channel subfamily K member 9 (Homo sapiens) (Q9NPC2 whole entry): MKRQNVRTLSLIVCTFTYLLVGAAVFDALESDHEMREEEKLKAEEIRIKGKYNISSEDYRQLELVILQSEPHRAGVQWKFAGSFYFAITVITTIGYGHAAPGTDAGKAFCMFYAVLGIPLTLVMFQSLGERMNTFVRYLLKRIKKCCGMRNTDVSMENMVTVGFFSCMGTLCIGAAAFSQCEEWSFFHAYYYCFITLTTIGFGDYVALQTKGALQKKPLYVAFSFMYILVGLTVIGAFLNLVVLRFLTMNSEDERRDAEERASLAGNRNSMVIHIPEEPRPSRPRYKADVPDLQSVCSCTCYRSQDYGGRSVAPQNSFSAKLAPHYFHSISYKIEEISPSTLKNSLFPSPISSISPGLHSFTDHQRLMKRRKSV

Activity [2]: inactive
Activity [3]: inactive
Activity [4]: Active
Activity [6]: 24%
Drug uptake [7]: Active
Activity [8]: Dose-dependent effect
EC50 [9]: 12.8 µM
Compound: Cc1ccc2nc(-c3ccc(NC(=O)[C@@H]4CC[C@H](C(=O)O)C4)cc3)sc2c1
Activity (Mus musculus [1]): Active
Activity (Mus musculus [5]): Active
